ChEMBL document CHEMBL4229368, “N,N'-disubstituted cinnamamide derivatives potentiate ciprofloxacin activity against overexpressing NorA efflux pump Staphylococcus aureus 1199B strains” (Eur J Med Chem, 2018)

Columns and labels:
[1] = test system: Staphylococcus aureus; assay: Growth inhibition of wild type Staphylococcus aureus SA1199 assessed as non-toxic concentration after 18 to 24 hrs by broth microdilution method; format: organism-based; details: pooled result: one value given for 2 cell lines, strains, targets or settings, read-out: Activity
[2] = test system: Staphylococcus aureus; assay: Bactericidal activity against wild type Staphylococcus aureus SA1199 at 10 ug/ml after 18 to 24 hrs by broth microdilution method; format: ADME, organism-based
[3] = test system: Staphylococcus aureus; assay: Potentiation of ciprofloxacin-induced antibacterial activity against wild type Staphylococcus aureus SA1199 assessed as fold reduction in ciprofloxacin MIC at 23 uM after 18 to 24 hrs by broth microdilution method; format: functional
Summary of the method: (§1)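 Ciprofloxacin MIC by CLSI/CASFM broth microdilution in Mueller-Hinton II, two-fold serial dilutions, inoculum 5.10⁵ CFU/mL, 37 °C for 18-24 h. MIC is the lowest concentration with no visible growth. Test agent co-administered at a fixed final concentration without antibacterial activity (10 or 30 µg/mL, or 1/4 MIC where intrinsically active). Result is fold reduction of ciprofloxacin MIC. At least three independent experiments.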

[4] = target: T1, Quinolone resistance protein NorA (Staphylococcus aureus) (UniProt P0A0J7); assay: Inhibition of NorA in Staphylococcus aureus SA1199B assessed as potentiation of ciprofloxacin-induced antibacterial activity by measuring fold reduction in ciprofloxacin MIC at 23 uM after 18 to 24 hrs by broth microdilution method; summary of the method: as §1
T1 sequence (whole entry): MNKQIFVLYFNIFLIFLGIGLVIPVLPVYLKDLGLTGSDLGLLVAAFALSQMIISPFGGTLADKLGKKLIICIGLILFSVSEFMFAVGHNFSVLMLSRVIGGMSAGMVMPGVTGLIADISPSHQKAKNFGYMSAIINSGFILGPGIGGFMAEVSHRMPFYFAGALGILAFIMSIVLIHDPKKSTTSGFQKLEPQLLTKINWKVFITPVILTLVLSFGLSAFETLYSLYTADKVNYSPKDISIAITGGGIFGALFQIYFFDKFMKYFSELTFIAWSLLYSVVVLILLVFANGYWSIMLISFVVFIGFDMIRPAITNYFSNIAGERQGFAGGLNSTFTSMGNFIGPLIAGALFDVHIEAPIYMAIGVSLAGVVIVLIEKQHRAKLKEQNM

[5] = Cytotoxicity against human MRC5 cells assessed as reduction in cell viability after 72 hrs by MTT assay; format: cell-based
Summary of the method: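 MRC5 human lung fibroblasts plated in triplicate at 6000 cells/well in MEM with 10% FBS and incubated overnight at 37 °C, 5% CO2. Compound or DMSO vehicle applied for 72 h, then MTT 1 mg/mL added for 3 h at 37 °C. Formazan dissolved in 0.01 M HCl in isopropanol for 15 min. A570 read minus A690; GI50 as mean SD of ≥3 independent experiments.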

[6] = test system: Staphylococcus aureus; assay: Bactericidal activity against wild type Staphylococcus aureus SA1199 at 30 ug/ml after 18 to 24 hrs by broth microdilution method; format: ADME, organism-based; details: in vitro
[7] = test system: Staphylococcus aureus; assay: Potentiation of ciprofloxacin-induced antibacterial activity against wild type Staphylococcus aureus SA1199 assessed as fold reduction in ciprofloxacin MIC at 90.9 uM after 18 to 24 hrs by broth microdilution method; format: functional; summary of the method: as §1
[8] = target: T1, Quinolone resistance protein NorA (Staphylococcus aureus); assay: Inhibition of NorA in Staphylococcus aureus SA1199B assessed as potentiation of ciprofloxacin-induced antibacterial activity by measuring fold reduction in ciprofloxacin MIC at 90.9 uM after 18 to 24 hrs by broth microdilution method; summary of the method: as §1
[9] = test system: Staphylococcus aureus; assay: Potentiation of ciprofloxacin-induced antibacterial activity against wild type Staphylococcus aureus SA1199 assessed as fold reduction in ciprofloxacin MIC at 80.6 uM after 18 to 24 hrs by broth microdilution method; format: functional; summary of the method: as §1
[10] = target: T1, Quinolone resistance protein NorA (Staphylococcus aureus); assay: Inhibition of NorA in Staphylococcus aureus SA1199B assessed as potentiation of ciprofloxacin-induced antibacterial activity by measuring fold reduction in ciprofloxacin MIC at 80.6 uM after 18 to 24 hrs by broth microdilution method; summary of the method: as §1
[11] = test system: Staphylococcus aureus; assay: Potentiation of ciprofloxacin-induced antibacterial activity against wild type Staphylococcus aureus SA1199 assessed as fold reduction in ciprofloxacin MIC at 73 uM after 18 to 24 hrs by broth microdilution method; format: functional; summary of the method: as §1
[12] = target: T1, Quinolone resistance protein NorA (Staphylococcus aureus); assay: Inhibition of NorA in Staphylococcus aureus SA1199B assessed as potentiation of ciprofloxacin-induced antibacterial activity by measuring fold reduction in ciprofloxacin MIC at 73 uM after 18 to 24 hrs by broth microdilution method; summary of the method: as §1
[13] = test system: Staphylococcus aureus; assay: Potentiation of ciprofloxacin-induced antibacterial activity against wild type Staphylococcus aureus SA1199 assessed as fold reduction in ciprofloxacin MIC at 81.3 uM after 18 to 24 hrs by broth microdilution method; format: functional; summary of the method: as §1
[14] = target: T1, Quinolone resistance protein NorA (Staphylococcus aureus); assay: Inhibition of NorA in Staphylococcus aureus SA1199B assessed as potentiation of ciprofloxacin-induced antibacterial activity by measuring fold reduction in ciprofloxacin MIC at 81.3 uM after 18 to 24 hrs by broth microdilution method; summary of the method: as §1
[15] = test system: Staphylococcus aureus; assay: Potentiation of ciprofloxacin-induced antibacterial activity against wild type Staphylococcus aureus SA1199 assessed as fold reduction in ciprofloxacin MIC at 22.9 uM after 18 to 24 hrs by broth microdilution method; format: functional; summary of the method: as §1
[16] = target: T1, Quinolone resistance protein NorA (Staphylococcus aureus); assay: Inhibition of NorA in Staphylococcus aureus SA1199B assessed as potentiation of ciprofloxacin-induced antibacterial activity by measuring fold reduction in ciprofloxacin MIC at 22.9 uM after 18 to 24 hrs by broth microdilution method; summary of the method: as §1
[17] = test system: Staphylococcus aureus; assay: Potentiation of ciprofloxacin-induced antibacterial activity against wild type Staphylococcus aureus SA1199 assessed as fold reduction in ciprofloxacin MIC at 21 uM after 18 to 24 hrs by broth microdilution method; format: functional; summary of the method: as §1
[18] = target: T1, Quinolone resistance protein NorA (Staphylococcus aureus); assay: Inhibition of NorA in Staphylococcus aureus SA1199B assessed as potentiation of ciprofloxacin-induced antibacterial activity by measuring fold reduction in ciprofloxacin MIC at 21 uM after 18 to 24 hrs by broth microdilution method; summary of the method: as §1
[19] = test system: Staphylococcus aureus; assay: Potentiation of ciprofloxacin-induced antibacterial activity against wild type Staphylococcus aureus SA1199 assessed as fold reduction in ciprofloxacin MIC at 32.9 uM after 18 to 24 hrs by broth microdilution method; format: functional
[20] = test system: Staphylococcus aureus; assay: Potentiation of ciprofloxacin-induced antibacterial activity against wild type Staphylococcus aureus SA1199 assessed as fold reduction in ciprofloxacin MIC at 20.6 uM after 18 to 24 hrs by broth microdilution method; format: functional; summary of the method: as §1
[21] = target: T1, Quinolone resistance protein NorA (Staphylococcus aureus); assay: Inhibition of NorA in Staphylococcus aureus SA1199B assessed as potentiation of ciprofloxacin-induced antibacterial activity by measuring fold reduction in ciprofloxacin MIC at 20.6 uM after 18 to 24 hrs by broth microdilution method; summary of the method: as §1
[22] = test system: Staphylococcus aureus; assay: Growth inhibition of Staphylococcus aureus SA1199B over-expressing NorA at 15.6 ug/ml after 18 to 24 hrs by broth microdilution method; format: organism-based
[23] = test system: Staphylococcus aureus; assay: Potentiation of ciprofloxacin-induced antibacterial activity against wild type Staphylococcus aureus SA1199 assessed as fold reduction in ciprofloxacin MIC at 37.1 uM after 18 to 24 hrs by broth microdilution method; format: functional; summary of the method: as §1
[24] = target: T1, Quinolone resistance protein NorA (Staphylococcus aureus); assay: Inhibition of NorA in Staphylococcus aureus SA1199B assessed as potentiation of ciprofloxacin-induced antibacterial activity by measuring fold reduction in ciprofloxacin MIC at 37.1 uM after 18 to 24 hrs by broth microdilution method; summary of the method: as §1
[25] = test system: Staphylococcus aureus; assay: Growth inhibition of wild type Staphylococcus aureus SA1199 after 18 to 24 hrs by broth microdilution method; format: organism-based
[26] = test system: Staphylococcus aureus; assay: Potentiation of ciprofloxacin-induced antibacterial activity against wild type Staphylococcus aureus SA1199 assessed as fold reduction in ciprofloxacin MIC at 19.1 uM after 18 to 24 hrs by broth microdilution method; format: functional; summary of the method: as §1
[27] = target: T1, Quinolone resistance protein NorA (Staphylococcus aureus); assay: Inhibition of NorA in Staphylococcus aureus SA1199B assessed as potentiation of ciprofloxacin-induced antibacterial activity by measuring fold reduction in ciprofloxacin MIC at 19.1 uM after 18 to 24 hrs by broth microdilution method; summary of the method: as §1
[28] = target: T1, Quinolone resistance protein NorA (Staphylococcus aureus); assay: Potency index, ratio of compound effect to reserpine effect for inhibition of NorA in Staphylococcus aureus SA1199B assessed as potentiation of ciprofloxacin-induced antibacterial activity by measuring fold reduction in ciprofloxacin MIC
[29] = test system: Staphylococcus aureus; assay: Potentiation of ciprofloxacin-induced antibacterial activity against wild type Staphylococcus aureus SA1199 assessed as fold reduction in ciprofloxacin MIC at 25.3 uM after 18 to 24 hrs by broth microdilution method; format: functional; summary of the method: as §1
[30] = target: T1, Quinolone resistance protein NorA (Staphylococcus aureus); assay: Inhibition of NorA in Staphylococcus aureus SA1199B assessed as potentiation of ciprofloxacin-induced antibacterial activity by measuring fold reduction in ciprofloxacin MIC at 25.3 uM after 18 to 24 hrs by broth microdilution method; summary of the method: as §1
[31] = test system: Staphylococcus aureus; assay: Growth inhibition of wild type Staphylococcus aureus SA1199 at 3.9 ug/ml after 18 to 24 hrs by broth microdilution method; format: organism-based
[32] = test system: Staphylococcus aureus; assay: Growth inhibition of Staphylococcus aureus SA1199B over-expressing NorA at 3.9 ug/ml after 18 to 24 hrs by broth microdilution method; format: organism-based
[33] = test system: Staphylococcus aureus; assay: Potentiation of ciprofloxacin-induced antibacterial activity against wild type Staphylococcus aureus SA1199 assessed as fold reduction in ciprofloxacin MIC at 8.5 uM after 18 to 24 hrs by broth microdilution method; format: functional; summary of the method: as §1
[34] = target: T1, Quinolone resistance protein NorA (Staphylococcus aureus); assay: Inhibition of NorA in Staphylococcus aureus SA1199B assessed as potentiation of ciprofloxacin-induced antibacterial activity by measuring fold reduction in ciprofloxacin MIC at 8.5 uM after 18 to 24 hrs by broth microdilution method; summary of the method: as §1

Structure (SMILES) | MNTC [1] [µM] | Activity [2] | GI50 at 72 h [5] [µM] | Activity [6] | also measured
CC(C)(C)OC(=O)NCCN(CCc1c[nH]c2ccccc12)C(=O)/C=C/c1ccccc1 | 23 | Non-Toxic | 35.3 |  | fold change (FC) [3]: 2; fold change (FC) [4]: 4
Cl.NCCN(CCc1ccccc1)C(=O)/C=C/c1ccccc1 | 90.9 |  | 73.3 | Non-Toxic | fold change (FC) [7]: 1 - 2; fold change (FC) [8]: 1
CC(C)[C@H](N)CN(CCc1ccccc1)C(=O)/C=C/c1ccccc1.Cl | 80.6 |  | 52.4 | Non-Toxic | fold change (FC) [9]: 1 - 2; fold change (FC) [10]: 2
CC(C)[C@H](N)CN(CCc1c[nH]c2ccccc12)C(=O)/C=C/c1ccccc1.Cl | 73 |  | 25.3 | Non-Toxic | fold change (FC) [11]: 2 - 4; fold change (FC) [12]: 4
Cl.NCCN(CCc1c[nH]c2ccccc12)C(=O)/C=C/c1ccccc1 | 81.3 |  | 20.7 | Non-Toxic | fold change (FC) [13]: 2; fold change (FC) [14]: 2
CC(C)[C@@H](CN(CCc1ccccc1)C(=O)/C=C/c1ccccc1)NC(=O)OC(C)(C)C | 22.9 | Non-Toxic | 40.7 |  | fold change (FC) [15]: 1 - 2; fold change (FC) [16]: 2
CC(C)[C@@H](CN(CCc1c[nH]c2ccccc12)C(=O)/C=C/c1ccccc1)NC(=O)OC(C)(C)C | 21 | Non-Toxic | 43.7 |  | fold change (FC) [17]: 1 - 2; fold change (FC) [18]: 4
COC(=O)[C@H]1[C@H]2C[C@@H]3c4[nH]c5cc(OC)ccc5c4CCN3C[C@H]2C[C@@H](OC(=O)c2cc(OC)c(OC)c(OC)c2)[C@@H]1OC [RESERPINE] | 32.9 |  | 14.7 |  | fold change (FC) [19]: 2
CC(C)(C)OC(=O)N[C@@H](Cc1ccccc1)CN(CCc1ccccc1)C(=O)/C=C/c1ccccc1 | 20.6 | Non-Toxic | 17.3 |  | fold change (FC) [20]: 1; fold change (FC) [21]: 1 to 2
Cl.N[C@@H](Cc1ccccc1)CN(CCc1ccccc1)C(=O)/C=C/c1ccccc1 | 37.1 |  | 6.5 |  | growth inhibition (GI) [22]: Toxic; fold change (FC) [23]: 2 - 4; fold change (FC) [24]: 2; MIC [25]: 62.5 µg/mL
CC(C)(C)OC(=O)N[C@@H](Cc1ccccc1)CN(CCc1c[nH]c2ccccc12)C(=O)/C=C/c1ccccc1 | 19.1 | Non-Toxic | 70 |  | fold change (FC) [26]: 1 - 2; fold change (FC) [27]: 4 to 8; Ratio [28]: 2
CC(C)(C)OC(=O)NCCN(CCc1ccccc1)C(=O)/C=C/c1ccccc1 | 25.3 | Non-Toxic | 54.7 |  | fold change (FC) [29]: 1; fold change (FC) [30]: 2
Cl.N[C@@H](Cc1ccccc1)CN(CCc1c[nH]c2ccccc12)C(=O)/C=C/c1ccccc1 | 8.5 |  | 6.33 |  | growth inhibition (GI) [31]: Toxic; growth inhibition (GI) [32]: Toxic; fold change (FC) [33]: 2; fold change (FC) [34]: 2; MIC [25]: 15.7 µg/mL
